# According to ChEMBL document CHEMBL4602689, “Absolute Configuration and Antibiotic Activity of Piceamycin” (J Nat Prod, 2020):
# The source made the active and inactive calls. The rule behind the calls is not given here.
# What was measured:
# [1] = test system: Staphylococcus aureus; test: Antibacterial activity against Staphylococcus aureus ATCC 25923 assessed as reduction in microbial growth after 24 hrs by two-fold serial dilution method; type: functional; conditions: ATCC 25923, 24 h
# Procedure, shortened: (§1)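 Strains grown overnight in Mueller–Hinton broth at 37 °C, centrifuged and washed twice in sterile water. DMSO stocks were 2-fold serially diluted in MHB (128 to 0.015 μg/mL). Final inoculum was 5 × 10⁴ cfu/mL, incubated 24 h at 37 °C. MIC is the lowest concentration inhibiting growth. Controls were ampicillin, tetracycline, streptomycin and DMSO.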
# [2] = test system: Enterococcus faecalis; test: Antibacterial activity against Enterococcus faecalis ATCC 19433 assessed as reduction in microbial growth after 24 hrs by two-fold serial dilution method; type: functional; conditions: ATCC 19433, 24 h; procedure, shortened: as §1
# [3] = test system: Enterococcus faecium; test: Antibacterial activity against Enterococcus faecium ATCC 19434 assessed as reduction in microbial growth after 24 hrs by two-fold serial dilution method; type: functional; conditions: ATCC 19434, 24 h; procedure, shortened: as §1
# [4] = test system: Proteus hauseri; test: Antibacterial activity against Proteus hauseri NBRC 3851 assessed as reduction in microbial growth after 24 hrs by two-fold serial dilution method; type: functional; conditions: NBRC 3851, 24 h; procedure, shortened: as §1
# [5] = test system: Klebsiella pneumoniae; test: Antibacterial activity against Klebsiella pneumoniae ATCC 10031 assessed as reduction in microbial growth after 24 hrs by two-fold serial dilution method; type: functional; conditions: ATCC 10031, 24 h; procedure, shortened: as §1
# [6] = test system: Salmonella enterica; test: Antibacterial activity against Salmonella enterica ATCC 14028 assessed as reduction in microbial growth after 24 hrs by two-fold serial dilution method; type: functional; conditions: ATCC 14028, 24 h; procedure, shortened: as §1
# [7] = test system: Escherichia coli; test: Antibacterial activity against Escherichia coli ATCC 25922 assessed as reduction in microbial growth after 24 hrs by two-fold serial dilution method; type: functional; conditions: ATCC 25922, 24 h; procedure, shortened: as §1
# [8] = test system: Bacillus thuringiensis; test: Antibacterial activity against Bacillus thuringiensis KACC 10168 assessed as reduction in microbial growth after 24 hrs by two-fold serial dilution method; type: functional; conditions: KACC 10168, 24 h
# Procedure, shortened: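 Bacteria grown overnight in tryptic soy broth at 28 °C, centrifuged and washed twice in sterile water. Compounds in DMSO were serially diluted 2-fold in TSB from 128 to 0.015 μg/mL. Final inoculum was 5 × 10⁴ cfu/mL, incubated 24 h at 28 °C. MIC taken as the lowest concentration inhibiting growth. Controls were ampicillin, tetracycline, streptomycin and DMSO.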
# [9] = test system: A549; test: Antiproliferative activity against human A549 cells assessed as reduction in cell viability by sulforhodamine B assay; type: functional, cell-based
# Procedure, shortened: (§2)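 Cells kept in RPMI 1640 with 10% heat-inactivated FBS plus penicillin, streptomycin and amphotericin B, at 37 °C and 5% CO₂. Cells seeded in 96-well plates and treated for the indicated times; zero-day controls read after 30 min. Fixed, stained with 0.4% SRB in 1% acetic acid, dye dissolved in 10 mM Tris pH 10.0, A515 read. IC50 by nonlinear regression.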
# [10] = test system: HCT-116; test: Antiproliferative activity against human HCT116 cells assessed as reduction in cell viability by sulforhodamine B assay; type: functional, cell-based; procedure, shortened: as §2
# [11] = test system: SNU-638; test: Antiproliferative activity against human SNU638 cells assessed as reduction in cell viability by sulforhodamine B assay; type: functional, cell-based; procedure, shortened: as §2
# [12] = test system: SK-HEP1; test: Antiproliferative activity against human SKHEP1 cells assessed as reduction in cell viability by sulforhodamine B assay; type: functional, cell-based
# Procedure, shortened: (§3)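 Cells kept in DMEM with 10% heat-inactivated FBS plus penicillin, streptomycin and amphotericin B, at 37 °C and 5% CO₂. SRB assay: cells seeded in 96-well plates and treated for the indicated times, with 30-min zero-day controls. Fixed, stained with 0.4% SRB in 1% acetic acid, solubilized in 10 mM Tris pH 10.0, absorbance at 515 nm. IC50 by nonlinear regression.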
# [13] = test system: MDA-MB-231; test: Antiproliferative activity against human MDA-MB-231 cells assessed as reduction in cell viability by sulforhodamine B assay; type: functional, cell-based; procedure, shortened: as §3
# [14] = test system: K562; test: Antiproliferative activity against human K562 cells assessed as reduction in cell viability by sulforhodamine B assay; type: functional, cell-based; procedure, shortened: as §2
# [15] = test system: Candida albicans; test: Growth inhibition of Candida albicans ATCC 10231; type: functional, organism-based
# [16] = test system: Aspergillus fumigatus; test: Growth inhibition of Aspergillus fumigatus HIC 6094; type: functional, organism-based
# [17] = test system: Trichophyton rubrum; test: Growth inhibition of Trichophyton rubrum NBRC 9185; type: functional, organism-based
# [18] = test system: Trichophyton mentagrophytes; test: Growth inhibition of Trichophyton mentagrophytes IFM 40996; type: functional, organism-based
MIC [1],MIC [2],MIC [3],MIC [4],MIC [5],MIC [6],MIC [7],MIC [8],IC50 [9],IC50 [10],IC50 [11],IC50 [12],IC50 [13],IC50 [14],SMILES,growth inhibition (GI) [15],growth inhibition (GI) [16],growth inhibition (GI) [17],growth inhibition (GI) [18]
–,–,–,–,–,–,–,–,600 nM,1360 nM,520 nM,380 nM,3320 nM,980 nM,COc1cc([C@@H]2c3cc4c(cc3[C@@H](O[C@@H]3O[C@@H]5CO[C@@H](C)O[C@H]5[C@H](O)[C@H]3O)[C@H]3COC(=O)[C@H]23)OCO4)cc(OC)c1O [ETOPOSIDE],–,–,–,–
–,–,–,–,–,–,–,130 µg/mL,–,–,–,–,–,–,CN[C@@H]1[C@H](O[C@H]2[C@H](O[C@H]3[C@H](O)[C@@H](O)[C@H](N=C(N)N)[C@@H](O)[C@@H]3N=C(N)N)O[C@@H](C)[C@]2(O)C=O)O[C@@H](CO)[C@H](O)[C@H]1O [STREPTOMYCIN],–,–,–,–
–,–,–,–,0.44 µg/mL,–,–,–,–,–,–,–,–,–,CN(C)[C@@H]1C(O)=C(C(N)=O)C(=O)[C@@]2(O)C(O)=C3C(=O)c4c(O)cccc4[C@@](C)(O)[C@H]3C[C@@H]12 [TETRACYCLINE],–,–,–,–

# The next lines start with the compound.
SMILES,MIC [1],MIC [2],MIC [3],MIC [4],MIC [5],MIC [6],MIC [7],MIC [8],IC50 [9],IC50 [10],IC50 [11],IC50 [12],IC50 [13],IC50 [14],growth inhibition (GI) [15],growth inhibition (GI) [16],growth inhibition (GI) [17],growth inhibition (GI) [18]
CC1=C/C[C@@H](O)CC(=O)/C=C/C=C/C=C\C=C\C=C/[C@@H](C)CNC(=O)\C=C/C=C\C=C\1,> 130 µg/mL,> 130 µg/mL,130 µg/mL,130 µg/mL,> 130 µg/mL,130 µg/mL,> 130 µg/mL,380 µg/mL,780 nM,1010 nM,850 nM,1870 nM,1000 nM,960 nM,–,–,–,–
CC1(C)S[C@@H]2[C@H](NC(=O)[C@H](N)c3ccccc3)C(=O)N2[C@H]1C(=O)O [AMPICILLIN],0.17 µg/mL,0.5 µg/mL,1 µg/mL,0.03 µg/mL,> 130 µg/mL,0.25 µg/mL,16 µg/mL,–,–,–,–,–,–,–,–,–,–,–
C[C@@H]1\C=C/C=C/C=C\C=C\C=C\C(=O)C2=C(O)C(=O)C[C@@]2(C)/C=C/C=C\C=C/C(=O)NC1,0.025 µg/mL,32 µg/mL,5.3 µg/mL,0.025 µg/mL,> 130 µg/mL,0.083 µg/mL,> 130 µg/mL,3.2 µg/mL,280 nM,220 nM,380 nM,320 nM,660 nM,740 nM,inactive,inactive,inactive,inactive
CC1=C\C[C@@H](O)CC(=O)/C=C/C=C/C=C\C=C\C=C/[C@@H](C)CNC(=O)\C=C/C=C/C=C/1,–,–,–,–,–,–,–,–,–,–,–,–,–,–,inactive,inactive,inactive,inactive
